Laboratory results taken from ChEMBL document CHEMBL1221342, “Synthesis and in vitro antitumor activity of new 4,5-dihydropyrazole derivatives” (Bioorg Med Chem, 2010).

Assays:
CCRF-CEM = assay: Growth inhibition of human CCRF-CEM cells after 48 hrs by SRB assay; type: functional
Method in brief: (§1)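 NCI 60-cell-line screen. Cells grown in RPMI1640 with 5% fetal calf serum and 2 mM L-glutamine, with inoculum density set by cell line. Preincubated 24 h, then given compound in DMSO at 10^-4 to 10^-8 M (five 10-fold steps) for 48 h continuous exposure. Growth measured by SRB protein assay. GI50, TGI and LC50 reported as –log molar.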

K562 = assay: Growth inhibition of human K562 cells after 48 hrs by SRB assay; type: functional; conditions: K562, 48 h; method in brief: as §1
MOLT-4 = assay: Growth inhibition of human MOLT4 cells after 48 hrs by SRB assay; type: functional; conditions: MOLT-4, 48 h; method in brief: as §1
[1] = Growth inhibition of human […] cells after 48 hrs by SRB assay; type: functional; method in brief: as §1
HOP-62 = assay: Growth inhibition of human HOP62 cells after 48 hrs by SRB assay; type: functional; conditions: HOP-62, 48 h; method in brief: as §1
NCI-H322M = assay: Growth inhibition of human NCI-H322M cells after 48 hrs by SRB assay; type: functional; method in brief: as §1
NCI-H460 [2] = assay: Growth inhibition of human NCI-H460 cells after 48 hrs by SRB assay; type: functional; conditions: NCI-H460, 48 h; method in brief: as §1
NCI-H522 = assay: Growth inhibition of human NCI-H522 cells after 48 hrs by SRB assay; type: functional; conditions: NCI-H522, 48 h; method in brief: as §1
HCC 2998 = assay: Growth inhibition of human HCC2998 cells after 48 hrs by SRB assay; type: functional; conditions: HCC 2998, 48 h; method in brief: as §1
HCT-116 = assay: Growth inhibition of human HCT116 cells after 48 hrs by SRB assay; type: functional; conditions: HCT-116, 48 h; method in brief: as §1
HCT-15 = assay: Growth inhibition of human HCT15 cells after 48 hrs by SRB assay; type: functional; conditions: HCT-15, 48 h; method in brief: as §1
KM12 = assay: Growth inhibition of human KM12 cells after 48 hrs by SRB assay; type: functional; conditions: KM12, 48 h; method in brief: as §1
SW-620 = assay: Growth inhibition of human SW620 cells after 48 hrs by SRB assay; type: functional; conditions: SW-620, 48 h; method in brief: as §1
SF-268 = assay: Growth inhibition of human SF268 cells after 48 hrs by SRB assay; type: functional; conditions: SF-268, 48 h; method in brief: as §1
SF-539 = assay: Growth inhibition of human SF539 cells after 48 hrs by SRB assay; type: functional; conditions: SF-539, 48 h; method in brief: as §1
U-251 = assay: Growth inhibition of human U251 cells after 48 hrs by SRB assay; type: functional; conditions: U-251, 48 h; method in brief: as §1
M14 = assay: Growth inhibition of human M14 cells after 48 hrs by SRB assay; type: functional; conditions: M14, 48 h; method in brief: as §1
SK-MEL-2 = assay: Growth inhibition of human SK-MEL-2 cells after 48 hrs by SRB assay; type: functional; conditions: SK-MEL-2, 48 h; method in brief: as §1
MDA-MB-435 = assay: Growth inhibition of human MDA-MB-435 cells after 48 hrs by SRB assay; type: functional; conditions: MDA-MB-435, 48 h; method in brief: as §1
SK-MEL-5 = assay: Growth inhibition of human SK-MEL-5 cells after 48 hrs by SRB assay; type: functional; conditions: SK-MEL-5, 48 h; method in brief: as §1
UACC-62 = assay: Growth inhibition of human UACC62 cells after 48 hrs by SRB assay; type: functional; conditions: UACC-62, 48 h; method in brief: as §1
OVCAR-3 = assay: Growth inhibition of human OVCAR-3 cells after 48 hrs by SRB assay; type: functional; conditions: OVCAR-3, 48 h; method in brief: as §1
OVCAR-4 = assay: Growth inhibition of human OVCAR4 cells after 48 hrs by SRB assay; type: functional; conditions: OVCAR-4, 48 h; method in brief: as §1
OVCAR-8 = assay: Growth inhibition of human OVCAR8 cells after 48 hrs by SRB assay; type: functional; conditions: OVCAR-8, 48 h; method in brief: as §1
NCI/ADR-RES = assay: Growth inhibition of human NCI/ADR-RES cells after 48 hrs by SRB assay; type: functional; method in brief: as §1
SK-OV-3 = assay: Growth inhibition of human SKOV3 cells after 48 hrs by SRB assay; type: functional; conditions: SK-OV-3, 48 h; method in brief: as §1
786-0 = assay: Growth inhibition of human 786-0 cells after 48 hrs by SRB assay; type: functional; conditions: 786-0, 48 h; method in brief: as §1
A498 = assay: Growth inhibition of human A498 cells after 48 hrs by SRB assay; type: functional; conditions: A498, 48 h; method in brief: as §1
CAKI-1 = assay: Growth inhibition of human Caki1 cells after 48 hrs by SRB assay; type: functional; conditions: CAKI-1, 48 h; method in brief: as §1
RXF 393 = assay: Growth inhibition of human RXF393 cells after 48 hrs by SRB assay; type: functional; conditions: RXF 393, 48 h; method in brief: as §1
TK-10 = assay: Growth inhibition of human TK10 cells after 48 hrs by SRB assay; type: functional; conditions: TK-10, 48 h; method in brief: as §1
PC-3 = assay: Growth inhibition of human PC3 cells after 48 hrs by SRB assay; type: functional; conditions: PC-3, 48 h; method in brief: as §1
DU-145 = assay: Growth inhibition of human DU145 cells after 48 hrs by SRB assay; type: functional; conditions: DU-145, 48 h; method in brief: as §1
BT-549 = assay: Growth inhibition of human BT549 cells after 48 hrs by SRB assay; type: functional; conditions: BT-549, 48 h; method in brief: as §1
T47D = assay: Growth inhibition of human T47D cells after 48 hrs by SRB assay; type: functional; method in brief: as §1
NCI-H460 [3] = assay: Cytotoxicity against human NCI-H460 cells after 72 hrs by SRB assay; type: functional, cell-based; conditions: NCI-H460, 72 h
Method in brief: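 NCI-H460 (ATCC) cells seeded in 96-well plates in growth medium. Scalar drug concentrations added 24 h after plating, then 72 h exposure. Surviving cells stained with sulforhodamine B, OD read at 570 nm. IC50 (50% growth inhibition) fitted from dose–response curves. Mean ± SE of at least three independent experiments.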

## COc1cc(C2=NNC(c3ccc(N(C)C)cc3)C2)cc(OC)c1OC (centres undefined)
CCRF-CEM
  GI50: 1.58 µM
CCRF-CEM; read-out: pTGI (converted)
  TGI: 6.31 µM
K562
  GI50: 0.398 µM
K562; read-out: pTGI (converted)
  TGI: 79.4 µM
MOLT-4
  GI50: 3.16 µM
MOLT-4; read-out: pTGI (converted)
  TGI: 12.6 µM
[1]
  GI50: 1.58 µM
[1]; read-out: pTGI (converted)
  TGI: 12.6 µM
HOP-62
  GI50: 1.26 µM
HOP-62; read-out: pTGI (converted)
  TGI: > 100 µM
NCI-H322M
  GI50: 12.6 µM
NCI-H322M; read-out: pTGI (converted)
  TGI: > 100 µM
NCI-H460 [2]
  GI50: 1.26 µM
NCI-H460 [2]; read-out: pTGI (converted)
  TGI: 6.31 µM
NCI-H522
  GI50: 2 µM
NCI-H522; read-out: pTGI (converted)
  TGI: 6.31 µM
HCC 2998
  GI50: 1.58 µM
HCC 2998; read-out: pTGI (converted)
  TGI: 5.01 µM
HCT-116
  GI50: 2 µM
HCT-116; read-out: pTGI (converted)
  TGI: 20 µM
HCT-15
  GI50: 2.51 µM
HCT-15; read-out: pTGI (converted)
  TGI: > 100 µM
KM12
  GI50: 0.501 µM
KM12; read-out: pTGI (converted)
  TGI: 12.6 µM
SW-620
  GI50: 0.398 µM
SW-620; read-out: pTGI (converted)
  TGI: > 100 µM
SF-268
  GI50: 2 µM
SF-268; read-out: pTGI (converted)
  TGI: > 100 µM
SF-539
  GI50: 0.501 µM
SF-539; read-out: pTGI (converted)
  TGI: 3.16 µM
U-251
  GI50: 0.631 µM
U-251; read-out: pTGI (converted)
  TGI: > 100 µM
M14
  GI50: 2.51 µM
SK-MEL-2
  GI50: 3.16 µM
SK-MEL-2; read-out: pTGI (converted)
  TGI: 31.6 µM
MDA-MB-435
  GI50: 1 µM
SK-MEL-5
  GI50: 2 µM
SK-MEL-5; read-out: pTGI (converted)
  TGI: 6.31 µM
UACC-62
  GI50: 3.98 µM
UACC-62; read-out: pTGI (converted)
  TGI: > 100 µM
OVCAR-3
  GI50: 6.31 µM
OVCAR-3; read-out: pTGI (converted)
  TGI: > 100 µM
OVCAR-4
  GI50: 15.8 µM
OVCAR-4; read-out: pTGI (converted)
  TGI: > 100 µM
OVCAR-8
  GI50: 3.98 µM
OVCAR-8; read-out: pTGI (converted)
  TGI: > 100 µM
NCI/ADR-RES
  GI50: 2 µM
NCI/ADR-RES; read-out: pTGI (converted)
  TGI: > 100 µM
SK-OV-3
  GI50: 3.98 µM
SK-OV-3; read-out: pTGI (converted)
  TGI: > 100 µM
786-0
  GI50: 2 µM
786-0; read-out: pTGI (converted)
  TGI: > 100 µM
A498
  GI50: 3.16 µM
A498; read-out: pTGI (converted)
  TGI: 7.94 µM
CAKI-1
  GI50: 2.51 µM
CAKI-1; read-out: pTGI (converted)
  TGI: > 100 µM
RXF 393
  GI50: 1.26 µM
RXF 393; read-out: pTGI (converted)
  TGI: 5.01 µM
TK-10
  GI50: 10 µM
TK-10; read-out: pTGI (converted)
  TGI: > 100 µM
PC-3
  GI50: 0.794 µM
PC-3; read-out: pTGI (converted)
  TGI: > 100 µM
DU-145
  GI50: 2 µM
DU-145; read-out: pTGI (converted)
  TGI: 5.01 µM
BT-549
  GI50: 0.794 µM
BT-549; read-out: pTGI (converted)
  TGI: 10 µM
T47D
  GI50: 20 µM
T47D; read-out: pTGI (converted)
  TGI: > 100 µM
NCI-H460 [3]
  IC50: 1.1 µM
